Activity calls are given as the source filed them. The rule behind the calls is not given here.
Assays:
[1] = Cytotoxicity against human KLM1 cells grown in nutrient-rich medium after 24 hrs by WST8 assay; type: cell-based; details: klm1, 24 h
Procedure, shortened: (§1)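 Cells seeded at 2 × 10^4/well and grown 24 h in fresh DMEM or RPMI-1640 at 37 °C, 5% CO2. After a PBS wash, the medium was replaced with serially diluted samples in DMEM (nutrient-rich) or NDM. After 24 h, DMEM with 10% WST-8 solution was added. A450 was read after 3 h. Viability (%) was taken from the mean of three wells, blank-corrected against the control. PC50 is 50% kill in NDM without toxicity in DMEM.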

PANC-1 [2] = assay: Cytotoxicity against human PANC1 cells grown in nutrient-rich medium after 24 hrs by WST8 assay; type: cell-based; details: panc-1, 24 h; procedure, shortened: as §1
MIA PaCa-2 [3] = assay: Cytotoxicity against human MIAPaCa2 cells grown in nutrient-deprived medium after 24 hrs by WST8 assay; type: functional; procedure, shortened: as §1
PSN1 [4] = assay: Cytotoxicity against human PSN1 cells grown in nutrient-rich medium after 24 hrs by WST8 assay; type: cell-based; details: psn1, 24 h; procedure, shortened: as §1
PANC-1 [5] = assay: Cytotoxicity against human PANC1 cells grown in nutrient-deprived medium after 24 hrs by WST8 assay; type: functional; procedure, shortened: as §1
PSN1 [6] = assay: Cytotoxicity against human PSN1 cells grown in nutrient-deprived medium after 24 hrs by WST8 assay; type: functional; procedure, shortened: as §1
MIA PaCa-2 [7] = assay: Cytotoxicity against human MIAPaCa2 cells grown in nutrient-rich medium after 24 hrs by WST8 assay; type: cell-based; details: mia paca-2, 24 h; procedure, shortened: as §1
[8] = (§2) Cytotoxicity against human KLM1 cells grown in nutrient-deprived medium after 24 hrs by WST8 assay; type: functional; procedure, shortened: as §1
KLM1 = assay: as §2; type: functional; procedure, shortened: as §1
PANC-1 [9] = assay: Induction of morphological changes in human PANC1 cells assessed as loss of cellular content at 25 uM after 24 hrs by inverted-phase contrast microscopic analysis; type: functional, cell-based
Procedure, shortened: (§3)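 Cells (1 × 10^6) were seeded in 60 mm dishes and attached over 24 h in a humidified CO2 incubator. They were washed twice with PBS and treated at 25 μM in DMEM or NDM, alongside controls. After 24 h, cells were viewed by phase-contrast on an inverted microscope with a 40× objective and photographed.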

PANC-1 [10] = assay: Induction of morphological changes in human PANC1 cells assessed as rounding of cells at 25 uM after 24 hrs by inverted-phase contrast microscopic analysis; type: functional, cell-based; procedure, shortened: as §3
PANC-1 [11] = assay: Induction of morphological changes in human PANC1 cells assessed as plasma membrane rupture at 25 uM after 24 hrs by inverted-phase contrast microscopic analysis; type: functional, cell-based; procedure, shortened: as §3

| SMILES | Activity [1] | Activity (PANC-1 [2]) | PC50 (MIA PaCa-2 [3]) [µM] | Activity (PSN1 [4]) | PC50 (PANC-1 [5]) [µM] | PC50 (PSN1 [6]) [µM] | Activity (MIA PaCa-2 [7]) | PC50 [8] [µM] | Activity (KLM1) | Activity (PANC-1 [9]) | Activity (MIA PaCa-2 [3]) | Activity (PANC-1 [10]) | Activity (PANC-1 [5]) | Activity (PSN1 [6]) | Activity (PANC-1 [11]) |
| --- | --- | --- | --- | --- | --- | --- | --- | --- | --- | --- | --- | --- | --- | --- | --- |
| O=C(OCC1=C[C@H](O)[C@H](O)[C@@H](OC(=O)c2ccccc2)[C@@H]1O)c1ccccc1 [UVARIDACOL C] | Non-toxic | Non-toxic | 115 | Non-toxic | 72.9 | 152 | Non-toxic |  |  |  |  |  |  |  |  |
| CO[C@@H]1C=C(COC(=O)c2ccccc2)[C@H](OC(C)=O)[C@H](OC(=O)c2ccccc2)[C@@H]1O [UVARIDACOL B] | Non-toxic | Non-toxic | 147 | Non-toxic | 69.8 | 158 | Non-toxic | >200 |  |  |  |  |  |  |  |
| COc1ccccc1COC(=O)c1ccccc1 | Non-toxic | Non-toxic | 131 | Non-toxic | 137 | 185 | Non-toxic | >200 |  |  |  |  |  |  |  |
| C/C(=C\COC(=O)/C=C/c1ccccc1)COC(=O)c1ccccc1 [UVARIDACANE B] | Non-toxic | Non-toxic | 57.8 | Non-toxic | 134 | 143 | Non-toxic | >200 |  |  |  |  |  |  |  |
| CC(=O)O[C@H]1C(COC(=O)c2ccccc2)=C[C@@H](O)[C@@H](O)[C@H]1OC(=O)c1ccccc1 [UVARIDACOL A] | Non-toxic | Non-toxic | 192 | Non-toxic | 102 | 173 | Non-toxic | 83 |  |  |  |  |  |  |  |
| C/C(=C\COC(=O)c1ccccc1)COC(=O)c1ccccc1 [UVARIDACANE A] | Non-toxic | Non-toxic | 56.3 | Non-toxic | 72.3 | 96.5 | Non-toxic | 122 |  |  |  |  |  |  |  |
| COc1cc(C[C@H]2C(=O)OC[C@@H]2Cc2ccc(OC)c(OC)c2)ccc1O [ARCTIGENIN] | Non-toxic | Non-toxic | 0.67 | Non-toxic | 1.7 | 1.9 | Non-toxic | 1.5 |  |  |  |  |  |  |  |
| Nc1ccn([C@@H]2O[C@H](CO)[C@@H](O)C2(F)F)c(=O)n1 [GEMCITABINE] | Non-toxic | Non-toxic | >200 | Non-toxic | >200 | >200 | Non-toxic | >200 |  |  |  |  |  |  |  |
| CC(=O)O[C@@H]1C(COC(=O)c2ccccc2)=C[C@H]2O[C@H]2[C@H]1OC(=O)c1ccccc1 [UVARIDAPOXIDE A] | Non-toxic | Non-toxic | 100 | Non-toxic | 112 | 80.1 | Non-toxic | 159 |  |  |  |  |  |  |  |
| O=C(OC[C@@]1(O)C(=O)C=C[C@H]2[C@@H]1[C@H]1C=C[C@@H]2C(=O)[C@]1(O)COC(=O)c1ccccc1)c1ccccc1 | Non-toxic | Non-toxic | 17.5 | Non-toxic | 14.5 | 32.6 | Non-toxic | 32.7 | Dose-dependent effect | Active | Dose-dependent effect | Active | Dose-dependent effect | Dose-dependent effect | Active |
